Results reported in ChEMBL document CHEMBL1149551, “Novel selective PPARdelta agonists: optimization of activity by modification of alkynylallylic moiety” (Bioorg Med Chem Lett, 2007).

Legend:
[1] = molecular target: T1, Peroxisome proliferator-activated receptor alpha (Homo sapiens, UniProt Q07869); assay: Agonist activity at human PPARalpha by transactivation assay; type: functional
T1 sequence (Q07869 whole entry): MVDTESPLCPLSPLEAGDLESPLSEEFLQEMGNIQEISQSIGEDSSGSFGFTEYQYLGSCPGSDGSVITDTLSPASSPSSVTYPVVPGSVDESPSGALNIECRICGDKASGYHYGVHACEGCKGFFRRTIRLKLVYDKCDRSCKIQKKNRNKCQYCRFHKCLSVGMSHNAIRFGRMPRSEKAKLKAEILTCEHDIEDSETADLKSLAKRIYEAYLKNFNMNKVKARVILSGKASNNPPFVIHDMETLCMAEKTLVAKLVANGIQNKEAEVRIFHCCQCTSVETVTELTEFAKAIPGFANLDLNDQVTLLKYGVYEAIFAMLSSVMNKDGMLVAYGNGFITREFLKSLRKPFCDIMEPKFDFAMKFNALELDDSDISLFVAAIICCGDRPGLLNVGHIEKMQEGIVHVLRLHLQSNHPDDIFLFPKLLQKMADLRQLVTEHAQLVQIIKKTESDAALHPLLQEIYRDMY

[2] = molecular target: T2, Peroxisome proliferator-activated receptor alpha (Homo sapiens) (UniProt Q07869); assay: Agonist activity at human PPARalpha by transactivation assay relative to NNC 61-4655; type: functional
T2 sequence (whole entry): T1 sequence (Q07869 whole entry)
Outline: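 Transactivation run in at least three separate experiments, each at five or more concentrations from 0.001 to 30 µM. EC50 is the concentration giving half of the compound's own maximal activity, reported as the mean. Efficacy is given relative to the maximal activity of the reference PPARα agonist.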

[3] = molecular target: T3, Peroxisome proliferator-activated receptor delta (Homo sapiens, UniProt Q03181)
T3 sequence (Q03181 whole entry): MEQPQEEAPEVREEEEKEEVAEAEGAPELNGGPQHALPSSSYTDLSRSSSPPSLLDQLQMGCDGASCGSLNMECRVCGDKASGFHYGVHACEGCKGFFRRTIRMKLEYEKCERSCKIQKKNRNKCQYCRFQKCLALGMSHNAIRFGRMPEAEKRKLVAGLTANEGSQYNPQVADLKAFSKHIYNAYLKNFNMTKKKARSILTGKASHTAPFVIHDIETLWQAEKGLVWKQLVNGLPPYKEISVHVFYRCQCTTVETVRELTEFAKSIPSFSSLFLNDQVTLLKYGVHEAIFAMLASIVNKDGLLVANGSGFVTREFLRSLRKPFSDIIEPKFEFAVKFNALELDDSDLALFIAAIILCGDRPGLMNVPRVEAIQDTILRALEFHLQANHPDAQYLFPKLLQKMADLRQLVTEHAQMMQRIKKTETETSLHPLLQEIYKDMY

[4] = molecular target: T4, Peroxisome proliferator-activated receptor gamma (Homo sapiens, UniProt P37231); type: functional
T4 sequence (P37231 whole entry): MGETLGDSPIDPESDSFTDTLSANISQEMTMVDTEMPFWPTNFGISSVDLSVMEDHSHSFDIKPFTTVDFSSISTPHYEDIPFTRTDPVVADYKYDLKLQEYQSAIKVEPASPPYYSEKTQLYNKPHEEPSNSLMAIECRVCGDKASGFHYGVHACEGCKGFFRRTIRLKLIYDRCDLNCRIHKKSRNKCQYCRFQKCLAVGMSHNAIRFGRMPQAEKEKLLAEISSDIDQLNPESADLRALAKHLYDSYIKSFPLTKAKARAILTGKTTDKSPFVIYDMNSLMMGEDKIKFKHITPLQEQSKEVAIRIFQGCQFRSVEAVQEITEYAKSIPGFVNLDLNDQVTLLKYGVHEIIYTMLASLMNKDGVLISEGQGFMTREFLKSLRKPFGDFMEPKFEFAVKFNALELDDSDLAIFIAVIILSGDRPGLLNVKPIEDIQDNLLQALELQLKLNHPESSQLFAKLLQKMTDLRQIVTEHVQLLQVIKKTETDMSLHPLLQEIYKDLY

SMILES | EC50 [1] | %max [2] | EC50 [3] | EC50 [4]
Cc1cc(OC/C=C\C(C#Cc2ccccn2)c2ccc(Br)cc2)ccc1OCC(=O)O (stereo unspecified) | > 10 µM | > 22% | 0.24 µM | 
Cc1cc(SCc2sc(-c3ccc(C(F)(F)F)cc3)nc2C)ccc1OCC(=O)O |  | 68% |  | 
COc1ccc(C#CC(/C=C\CSc2ccc(OCC(=O)O)c(C)c2)c2ccc(-c3ccccc3)cc2)cc1 (stereo unspecified) | > 10 µM | > 58% | 0.011 µM | > 10 µM
Cc1ccc(-c2ccc(/C(C#Cc3ccccc3)=C/COc3ccc(OCC(=O)O)c(C)c3)cc2)s1 | > 10 µM | > 60% |  | > 10 µM
CCO[C@@H](Cc1ccc(OC/C=C/C#Cc2ccccc2)cc1)C(=O)O | 0.01 µM |  | 6.4 µM | 2.6 µM
Cc1cc(OC/C=C\C(C#Cc2ccc(C(F)(F)F)cc2)c2ccc(Br)cc2)ccc1OCC(=O)O (stereo unspecified) | > 10 µM | > 19% | 0.13 µM | 
Cc1cc(OC/C=C(\C#Cc2ccccc2)c2ccc(Br)cc2)ccc1OCC(=O)O |  | < 10% |  | 
Cc1cc(SC/C=C\C(C#Cc2ccccc2)c2ccc(Br)cc2)ccc1OCC(=O)O (stereo unspecified) | > 10 µM | > 24% | 0.16 µM | > 10 µM
Cc1cc2cc(C(C#Cc3ccc(F)cc3)/C=C\COc3ccc(OCC(=O)O)c(C)c3)ccc2o1 (stereo unspecified) | > 10 µM | > 41% |  | > 10 µM
CN(CCOc1ccc(CC2SC(=O)NC2=O)cc1)c1ccccn1 (stereo unspecified) |  | > 24% |  | 
Cc1cc(OC/C=C\C(C#Cc2ccccc2)c2cnc3ccccc3c2)ccc1OCC(=O)O (stereo unspecified) | 4.1 µM | 33% |  | 6.6 µM
Cc1cc2cc(C(C#Cc3ccc(C)s3)/C=C\COc3ccc(OCC(=O)O)c(C)c3)ccc2o1 (stereo unspecified) | 5.8 µM | < 10% | 0.15 µM | > 10 µM
CCO[C@@H](Cc1ccc(OC/C=C(\C#Cc2ccccc2)c2ccccc2)cc1)C(=O)O | > 10 µM |  |  | > 10 µM
Cc1cc(SC/C=C/C#Cc2ccccc2)ccc1OCC(=O)O | 14 µM |  | 12.1 µM | 
Cc1ccc(C#CC(/C=C\COc2ccc(OCC(=O)O)c(C)c2)c2ccc(Br)cc2)s1 (stereo unspecified) | > 10 µM | > 15% | 0.22 µM | 
Cc1cc(OC/C=C(\C#Cc2ccccc2)c2ccccc2)ccc1OCC(=O)O |  | < 10% |  | 
